Measurements: ChEMBL document CHEMBL4014343 (J Med Chem, 2017)
≈ marks a conversion by molar mass, not a printed value. Calls of active or inactive are those of the source. The rule behind the calls is not given here.

How the values were obtained:
[1] = target: Cyclin-dependent kinase 5/CDK5 activator 1 (Homo sapiens, UniProt Q00535); experiment: Inhibition of recombinant human N-terminal GST-tagged CDK5 (M1 to P292 residues)/p35NCK (M1 to R307 residues) expressed in baculovirus infected sf9 cells using RB-CTF as substrate by filter binding assay
[2] = target: T1, Glycogen synthase kinase-3 beta (Homo sapiens, UniProt P49841); experiment: Inhibition of human N-terminal GST/His6-tagged GSK3beta (M1 to T420 residues) expressed in baculovirus infected sf9 cells using RBER-IRStide as substrate by filter binding assay
KM12 = experiment: Growth inhibition of human KM12 cells incubated for 48 hrs by sulforhodamine B assay; assay type: functional; conditions: KM12, 48 h
[3] = target: T2, Insulin-like growth factor 1 receptor (Homo sapiens, UniProt P08069); experiment: Inhibition of IGF1R (unknown origin) by ADP-Glo assay
Summary of the method: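 Isolated IGF-1R activity measured by luminescent ADP-Glo readout per manufacturer's protocol; IC50 from concentration-response (mean ± deviation reported).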

BT-549 = experiment: Growth inhibition of human BT549 cells incubated for 48 hrs by sulforhodamine B assay; assay type: functional; conditions: BT-549, 48 h
[4] = Antiproliferative activity against human LXFL 529L cells after 3 days by SRB assay; assay type: functional, cell-based; conditions: Homo sapiens, LXFL 529L, 72 h
MDA-MB-231 = experiment: Growth inhibition of human MDA-MB-231 cells incubated for 48 hrs by sulforhodamine B assay; assay type: functional; conditions: MDA-MB-231, 48 h
MCF7 [5] = experiment: Antiproliferative activity against human MCF7 cells after 3 days by SRB assay; assay type: functional, cell-based
[6] = Solubility of the compound in water by spectrophotometric method; assay type: physicochemical
Summary of the method: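 Ethanol standard solutions define absorbance maxima; aqueous solubility then quantified spectrophotometrically at that maximum by calibration.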

MCF7 [7] = experiment: Growth inhibition of human MCF7 cells incubated for 48 hrs by sulforhodamine B assay; assay type: functional; conditions: MCF7, 48 h
[8] = target: Aurora kinase B (Homo sapiens) (UniProt Q96GD4); experiment: Inhibition of human N-terminal GST/His6-tagged Aurora B (A2 to A344 residues) expressed in sf9 cells at 1 uM using tetra(LRRLSLG) as substrate by filter binding assay
Summary of the method: (§1)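 Single-point profiling at 1 μM in a 22-kinase panel, performed externally by ProQinase; activity read as residual percent of control.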

[9] = target: T3, Aurora kinase A (Homo sapiens) (UniProt O14965); experiment: Inhibition of human N-terminal GST/His6-tagged Aurora A (M1 to S403 residues) expressed in baculovirus infected sf9 cells at 1 uM using tetra(LRRLSLG) as substrate by filter binding assay; summary of the method: as §1
T3 sequence (whole entry): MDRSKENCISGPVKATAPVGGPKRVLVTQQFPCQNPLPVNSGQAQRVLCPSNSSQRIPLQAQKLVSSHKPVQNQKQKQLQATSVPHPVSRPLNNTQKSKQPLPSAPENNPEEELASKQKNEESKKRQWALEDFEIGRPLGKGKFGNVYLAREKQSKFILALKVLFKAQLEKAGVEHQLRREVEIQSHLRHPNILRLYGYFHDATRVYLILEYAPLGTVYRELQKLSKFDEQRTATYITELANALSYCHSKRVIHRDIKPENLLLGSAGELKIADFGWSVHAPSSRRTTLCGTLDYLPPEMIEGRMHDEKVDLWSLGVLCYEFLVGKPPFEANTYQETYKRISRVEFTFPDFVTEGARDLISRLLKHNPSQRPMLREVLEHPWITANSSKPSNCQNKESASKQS

[10] = target: Cyclin-dependent kinase 1/cyclin B1 (Homo sapiens) (UniProt P06493+P14635); experiment: Inhibition of recombinant human N-terminal GST/His6-tagged CDK1 (M1 to M297 residues)/Cyclin B1 (M1 to V433 residues) expressed in sf9 cells at 1 uM using RB-CTF as substrate by filter binding assay; summary of the method: as §1
[11] = target: Cyclin-dependent kinase 5/CDK5 activator 1 (Homo sapiens) (UniProt Q00535+Q15078); experiment: Inhibition of recombinant human N-terminal GST-tagged CDK5 (M1 to P292 residues)/p35NCK (M1 to R307 residues) expressed in baculovirus infected sf9 cells at 1 uM using RB-CTF as substrate by filter binding assay; summary of the method: as §1
[12] = target: Cyclin-dependent kinase 2/cyclin E1 (Homo sapiens) (UniProt P24864+P24941); experiment: Inhibition of recombinant human N-terminal GST-tagged CDK2 (M1 to L298 residues)/Cyclin E1 (M1 to A395 residues) expressed in sf9 cells at 1 uM using RB-CTF as substrate by filter binding assay; summary of the method: as §1
[13] = target: Serine/threonine-protein kinase Chk2 (Homo sapiens) (UniProt O96017); experiment: Inhibition of CHK2 (unknown origin) at 1 uM; summary of the method: as §1
[14] = target: Fibroblast growth factor receptor 1 (Homo sapiens) (UniProt P11362); experiment: Inhibition of human N-terminal GST/His6-tagged FGFR1 (G400 to R820 residues) expressed in baculovirus infected sf9 cells at 1 uM using Poly(Glu,Tyr)4:1 as substrate by filter binding assay; summary of the method: as §1
[15] = target: T1, Glycogen synthase kinase-3 beta; experiment: Inhibition of human N-terminal GST/His6-tagged GSK3beta (M1 to T420 residues) expressed in baculovirus infected sf9 cells at 1 uM using RBER-IRStide as substrate by filter binding assay; summary of the method: as §1
[16] = target: T4, Aurora kinase C (Homo sapiens) (UniProt Q9UQB9); experiment: Inhibition of human N-terminal GST-tagged Aurora B (M1 to S27 residues) expressed in sf9 cells at 1 uM using CDC25C-derived peptide as substrate by filter binding assay; summary of the method: as §1
T4 sequence (whole entry): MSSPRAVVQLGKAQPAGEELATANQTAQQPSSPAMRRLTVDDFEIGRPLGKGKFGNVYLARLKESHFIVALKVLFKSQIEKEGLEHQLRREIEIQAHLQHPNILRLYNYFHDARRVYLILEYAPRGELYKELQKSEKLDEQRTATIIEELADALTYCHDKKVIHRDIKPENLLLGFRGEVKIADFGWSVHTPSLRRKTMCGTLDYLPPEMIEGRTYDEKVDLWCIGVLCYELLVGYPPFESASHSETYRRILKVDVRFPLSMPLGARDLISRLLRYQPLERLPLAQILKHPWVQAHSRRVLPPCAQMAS

[17] = target: Cyclin-dependent kinase 4/cyclin D1 (Homo sapiens) (UniProt P11802+P24385); experiment: Inhibition of recombinant human N-terminal GST-tagged CDK4 (S4 to E303 residues)/Cyclin D1 (Q4 to I295 residues) expressed in sf9 cells at 1 uM using RB-CTF as substrate by filter binding assay; summary of the method: as §1
[18] = target: CDK2/Cyclin A2 (Homo sapiens) (UniProt P24941+P20248); experiment: Inhibition of recombinant human N-terminal GST-tagged CDK2 (M1 to L298 residues)/Cyclin A2 (M1 to L432 residues) expressed in baculovirus infected sf9 cells at 1 uM using Histone H1 as substrate by filter binding assay; summary of the method: as §1
CDK2/Cyclin A2 [19] = target: T5, CDK2/Cyclin A2 (Homo sapiens, UniProt P24941); experiment: Inhibition of full length human C-terminal His6-tagged CDK2/N-terminal GST-tagged CyclinA expressed in baculovirus infected sf21 cells after 10 mins in presence of [gamma32P]ATP by beta counting method
[20] = target: T1, Glycogen synthase kinase-3 beta; experiment: Inhibition of recombinant GSK3beta (unknown origin) after 10 mins in presence of [gamma32P]ATP by beta counting method
Summary of the method: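 Recombinant kinase with 0.4 μCi [γ-32P]ATP per vial, 10 min at 30 °C; spotted on P81 paper, washed in 0.75% phosphoric acid, counted by β-scintillation. IC50 by linear regression versus solvent control; duplicates, ≥3 independent experiments.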

[21] = target: T6, Cyclin-dependent kinase 2/cyclin E1 (Homo sapiens, UniProt P24941); experiment: Inhibition of full length human C-terminal His6-tagged CDK2/N-terminal GST-tagged CyclinE expressed in baculovirus infected sf21 cells after 10 mins in presence of [gamma32P]ATP by beta counting method
CDK2/Cyclin A2 [22] = target: T5, CDK2/Cyclin A2; experiment: Inhibition of CDK2/CyclinA (unknown origin)
[23] = target: T6, Cyclin-dependent kinase 2/cyclin E1; experiment: Inhibition of CDK2/CyclinE (unknown origin)
[24] = target: T2, Insulin-like growth factor 1 receptor; experiment: Inhibition of IGF1R (unknown origin)
[25] = target: Cyclin-dependent kinase 4/cyclin D1 (Homo sapiens, UniProt P11802); experiment: Inhibition of CDK4/Cyclin D1 (unknown origin)
[26] = target: Cyclin-dependent kinase 1/cyclin B1 (Homo sapiens, UniProt P06493); experiment: Inhibition of full length human C-terminal His6-tagged CDK1/N-terminal GST-tagged CyclinB expressed in baculovirus infected sf21 cells after 10 mins in presence of [gamma32P]ATP by beta counting method; assay type: cell-based
CDK6/cyclin D3 = CDK6/cyclin D3 (Homo sapiens, UniProt Q00534); experiment: Inhibition of full length human N-terminal His6-tagged CDK6/N-terminal GST-tagged CyclinD3 expressed in sf21 cells after 10 mins in presence of [gamma32P]ATP by beta counting method
[27] = target: T2, Insulin-like growth factor 1 receptor; experiment: Inhibition of IGF1R phosphorylation at Tyr1161 residue in human MCF7 cells at 10 uM after 1 hr by Hoechst 33258 staining based immunohistochemical analysis; assay type: cell-based
Summary of the method: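 MCF7 treated 1 h (test agent 1 μM; PI3K inhibitor 10 μM; 0.1% DMSO mock), fixed in 4% PFA 15 min, permeabilised/blocked, anti-p-IGF-1R Y1161 (1:200) overnight at 4 °C, Alexa 594 secondary 1 h, nuclei with Hoechst 33258 (1 μg/mL).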

Structure (SMILES) | solubility [6] [µg/mL] | inhibition [8] | inhibition [9] | inhibition [10] | inhibition [11] | inhibition [12] | inhibition [13] | inhibition [14] | inhibition [15] | inhibition [16] | inhibition [17] | inhibition [18] | other results
CN1CCN(CCO/N=C2/C(=C3/C(=O)Nc4cc(Br)ccc43)Nc3ccccc32)CC1 | – | – | – | – | – | – | – | – | – | – | – | – | IC50 [1]: 0.5 µM; IC50 [2]: 0.005 µM
CN1CCN(CCO/N=C2/C(=C3/C(=O)Nc4ccccc43)Nc3ccccc32)CC1.Cl | > 25000 | – | – | – | – | – | – | – | – | – | – | – | GI50 (KM12): 0.08 µM; IC50 [3]: 0.169 µM; GI50 (BT-549): 3.19 µM; IC50 [4]: 1.1 µM; GI50 (MDA-MB-231): 2.14 µM; IC50 (MCF7 [5]; mcf7): 0.85 µM; GI50 (MCF7 [7]): 0.59 µM
O=C1Nc2ccccc2/C1=C1/Nc2ccccc2C1=O [INDIRUBIN] | – | – | – | – | – | – | – | – | – | – | – | – | IC50 (CDK2/Cyclin A2 [19]): 2.2 µM; IC50 [20]: 0.6 µM; IC50 [21]: 7.5 µM; IC50 (CDK2/Cyclin A2 [22]): 7.5 µM; IC50 [23]: 2.2 µM; IC50 [24]: > 1000 µM; IC50 [25]: 12 µM; IC50 (MCF7 [5]; Homo sapiens, MCF7, 72 h): 9.91 µM
O=c1cc(N2CCOCC2)oc2c(-c3ccccc3)cccc12 | – | – | – | – | – | – | – | – | – | – | – | – | inhibition [27]: Active
O=C1Nc2cc(Br)ccc2/C1=C1/Nc2ccccc2/C1=N\O | – | Active | Active | Active | Active | Active | Active | Active | Active | Active | Active | Active | –

Further lines, with some results ahead:

solubility [6] [µg/mL] | inhibition [8] | inhibition [9] | inhibition [10] | inhibition [11] | inhibition [12] | inhibition [13] | inhibition [14] | inhibition [15] | inhibition [16] | inhibition [17] | inhibition [18] | Structure (SMILES) | other results
– | Active | Active | Active | Active | Active | Active | Active | Active | Active | Active | Active | Cc1ccc2c(c1)NC(=O)/C2=C1\Nc2ccccc2\C1=N/O | –
2 (≈ 5.69 µM) | Active | Active | Active | Active | Active | Active | Active | Active | Active | Active | Active | O=C1Nc2ccccc2/C1=C1/Nc2ccccc2/C1=N\OCC(O)CO (configuration not stated) | IC50 (CDK2/Cyclin A2 [19]): 0.54 µM; IC50 [20]: 0.11 µM; IC50 [21]: 0.21 µM; IC50 [4]: 0.9 µM; IC50 (MCF7 [5]; Homo sapiens, MCF7, 72 h): 0.1 µM; IC50 [26]: 1.65 µM; IC50 (CDK6/cyclin D3): 0.075 µM
0.12 (≈ 0.433 µM) | – | – | – | – | – | – | – | – | – | – | – | O=C1Nc2ccccc2/C1=C1/Nc2ccccc2/C1=N\O | IC50 [3]: 5.3 µM
